Measurements from different studies.
Each line is one published result; the experiments were not run side by side.
MTNR1A: Melatonin receptor type 1A (MTNR1A, Homo sapiens, UniProt P48039)

Cc1nn(C)cc1-c1nc2c(N3CCN(Cc4ccc(Cl)cc4)CC3)c(Cl)cnc2[nH]1
remaining binding (Receptor-type tyrosine-protein kinase FLT3 (FLT3, Homo sapiens, UniProt P36888, K663Q); binding, competition with immobilised ligand; 1 µM): 0.8%

CCN(CC)CCCC[C@H](NC(=O)[C@H](CC(C)C)NC(=O)[C@H](C)NC(=O)[C@H](Cc1ccccc1)NC(=O)c1ccc(C(C)(C)C)cc1)C(=O)N[C@@H](CO)C(=O)OC
remaining binding (MTNR1A; ligand displacement, radioligand; 10 µM): 92.1%

COc1ccc2[nH]cc(CCNC(=O)CI)c2c1
Emax (MTNR1A; cAMP, agonist, TR-FRET; CHO-K1; 20 min): 103%

Cc1ccccc1N(C)C(=O)Oc1nsnc1N1CCCCC1
inhibition (Fatty-acid amide hydrolase 1 (FAAH, Homo sapiens, UniProt O00519); enzyme activity, inhibitor; 10 µM, cell membranes): 40%

COc1ccc2cccc(C(CO)CNC(=O)CF)c2c1 (centres unmarked)
Emax (MTNR1A; cAMP, agonist, TR-FRET; CHO-K1; 20 min): 93%

Nc1ncc(-c2nc(N3CCOCC3)nc(N3CCOCC3)n2)c(C(F)F)n1
remaining binding (Serine/threonine-protein kinase SIK3 (SIK3, Homo sapiens, UniProt Q9Y2K2); binding, competition with immobilised ligand; 10 µM): 72%

COc1ncccc1-c1cnn2ccc(N3CCN(C(=O)OC(C)C)CC3)nc12
remaining binding (Activin receptor type-2B (ACVR2B, Homo sapiens, UniProt Q13705); binding, competition with immobilised ligand; 1 µM): 69%

C#Cc1n[nH]c2c(-c3cn(C(C)c4ccccn4)c(=O)[nH]c3=O)cc(F)cc12 (centres unmarked)
inhibition (Myotonin-protein kinase (DMPK, Homo sapiens, UniProt Q09013); enzyme activity, inhibitor; 1 µM): 1.2%
